M4 PAM: CHRM4 positive allosteric modulation; P08173; CHO-K1 hM4/Gqi5, Fluo-8 calcium fluorescence, ACh EC20; 0% = ACh EC20, 100% = maximal ACh; 360,000 compounds, 0.4% hits; activation, % at 3 µM;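 active means activation above its plate's cutoff, the mean activation of sample wells plus 3 SD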
Target sequence (P08173 whole entry, looked up): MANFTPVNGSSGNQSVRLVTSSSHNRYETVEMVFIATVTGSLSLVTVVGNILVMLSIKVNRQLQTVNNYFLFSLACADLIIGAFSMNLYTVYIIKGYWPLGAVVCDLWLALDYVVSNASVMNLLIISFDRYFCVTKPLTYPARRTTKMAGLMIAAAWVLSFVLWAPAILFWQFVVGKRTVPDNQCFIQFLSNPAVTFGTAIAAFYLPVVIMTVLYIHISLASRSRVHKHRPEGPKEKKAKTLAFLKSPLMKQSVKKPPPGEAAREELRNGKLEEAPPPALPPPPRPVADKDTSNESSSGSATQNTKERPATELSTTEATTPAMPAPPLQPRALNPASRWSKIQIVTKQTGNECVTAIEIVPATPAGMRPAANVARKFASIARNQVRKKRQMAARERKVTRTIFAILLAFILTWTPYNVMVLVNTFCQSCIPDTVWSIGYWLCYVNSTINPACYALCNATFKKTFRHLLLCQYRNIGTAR
M5 PAM: CHRM5 positive allosteric modulation. 360,000 compounds, 0.3% hits. P08912. activation, % at 3 µM. CHO-K1 hM5, Fluo-8 calcium, ACh EC20 PAM; 0% = ACh EC20, 100% = ACh EC100;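 active means activation above the run cutoff, the mean activation of all test compounds plus 3 SD, cut at about 18% in these data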
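Test system: CHO-K1 hM5 cells / Doses: single-point, 3 µM nominal / Times: Post-acetylcholine fluorescence recording 140 s / Technique: Fluo-8 calcium fluorescence / Measure: Max/basal fluorescence ratio as % of EC20–EC100 ACh window / Benchmarks: low control EC20 acetylcholine (0%), high control EC100 acetylcholine (100%) / Replicates: one well per compound, no replicates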
M5 ag: CHRM5 agonism in calcium assay. P08912. CHO-K1 hM5 cells, Fluo-8 calcium fluorescence; 0% DMSO wells, 100% maximal acetylcholine response. activation, % at 3 µM. 360,000 compounds, 0.19% hits;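 active means activation above the run's mean over test compounds plus 3 SD, cut at about 23% in these data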;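 further: signal is peak over basal fluorescence ratio across the kinetic read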
CHRM4 agonist: agonists of human muscarinic M4 receptor (CHRM4). P08173. CHO-K1 hM4/Gqi5, Fluo-8 calcium fluorescence; vehicle 0%, full acetylcholine response 100%. activation, % at 3 µM. 360,000 compounds, 0.14% hits. AID 624127;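 active means activation above the run mean over all test wells plus 3 SD, cut at about 32% in these data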;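 further: peak over basal fluorescence ratio per well then scaled between controls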
M4 antag: blocks acetylcholine activation of human M4 receptor; P08173; CHO-hM4 cells, ACh EC80, Fluo-8 calcium fluorescence; inhibition, % at 3 µM; 360,000 compounds, 0.73% hits; AID 624125;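 active means inhibition above its plate's cutoff, the mean inhibition of sample wells plus 3 SD, cut at about 27% in these data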
M5 antag: antagonists of human muscarinic M5 receptor (CHRM5); 360,000 compounds, 0.59% hits; CHO-hM5 cells, Fluo-8 calcium fluorescence, ACh EC80; P08912; inhibition, % at 3 µM; AID 624040;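 active means inhibition above a per-plate cutoff, the mean of that plate's test compounds plus 3 SD, cut at about 27% in these data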
Each line names hits and unclear results; the compound was inactive in the other large screens. The list is not random: actives were taken first. Their share in the collection is about 1.8%.

O=C(COC(=O)CCCCCN=C1NS(=O)(=O)c2ccccc21)Nc1ccc(Cl)c(Cl)c1	M5 antag 44.7
N#CC1=C(N)C(C#N)(C#N)[C@H](c2ccncc2)[C@H]2CN(C(=O)OCc3ccccc3)CC=C12	M4 PAM 35
CC(O)CN(CC(C)O)c1ccc2c(c1)Cc1cc([N+](=O)[O-])ccc1-2 (configuration not stated)	M5 ag 527, CHRM4 agonist 90, M4 antag 34, M5 antag 73
CCCCN1C(=O)C(CC(=O)NC(c2ccccc2)c2ccccc2)CC(C(=O)N(C(C)C)C(C)C)=C1C (configuration not stated)	none
CCOc1cc(C(=O)N(C)Cc2cc3cc(OC)ccc3[nH]c2=O)cc(OCC)c1OCC	M4 PAM 29.7
O=c1oc2c3c4c(cc2c(C(F)(F)F)c1CCN1CCOCC1)CCCN4CCC3	M4 antag 29.4
Cc1ccc(N2C(=O)c3cccc4c(N)ccc(c34)C2=O)c2cccnc12	M5 ag 38
CCS(=O)(=O)C1=NSC2=NC(=O)/C(=C\c3ccc(OS(=O)(=O)c4ccccc4)c(OC)c3)C(=N)N21	M5 PAM 28.6
Cc1nn(CCOc2ccccc2)c(=O)n1-c1c(F)cccc1F	M4 PAM 31.5, M4 antag 30.7
CCOC(=O)C1CCN(c2cc3c(cc2NC(=O)c2ccccc2OCC)n(C)c(=O)n3C)CC1	M5 antag 34
O=C(CSc1ncn[nH]1)N1c2ccccc2Sc2ccccc21	none
CC1(C(=O)NCC2CCCCC2)CCN1CCc1ccccc1 (configuration not stated)	none
Cc1ccc(N(C(=O)c2csnn2)C(C(=O)NC2CCCC2)c2ccccn2)c(C)c1 (configuration not stated)	none
CCn1c(C)c(C)c2cc(C(=O)NCCc3ccco3)ccc21	M4 PAM 18.2
Nc1ccc2c(c1)Cc1cc([N+](=O)[O-])ccc1-2	M5 ag 35, M5 antag 28
Cc1ccccc1OCC(O)Cn1c(=N)n(Cc2ccccc2)c2ccccc21 (configuration not stated)	M4 antag 27
CN1C(=O)c2c(C(=O)Nc3ccc(Oc4ccncc4)cc3)[nH]c(-c3ccccc3)c2C1=O	none
Cc1ccc(O)c(C(=O)c2cnc(/N=C(\N)N(C)C)nc2)c1	M4 antag 38
COc1cc(-c2cnc3c(NC=O)cc(-c4ccccc4Cl)cn23)cc(OC)c1OC	none
CC(C)(C)C1(C)OC(=O)C(=Cc2ccc(OCC(=O)Nc3ccccc3)cc2)C(=O)O1 (configuration not stated)	M4 PAM 30.1
COc1cc(OC)cc(C(=O)Nc2ccccc2C(=O)NCc2cccnc2)c1	M5 antag 28.2
Cc1ccc(CN2CCC[C@]3(N[C@H](c4ccc(C)cc4)[C@@H]4C(=O)N(Cc5ccccc5)C(=O)[C@@H]43)C2=O)cc1	none
Cc1ccc(C2(C)NC(=O)N(CC(=O)NNC(=O)c3ccccc3)C2=O)cc1 (configuration not stated)	none
CCCc1nc2ccc(C)cn2c1Cc1cccc(F)c1	none
NCCCCCc1nnc(SCc2ccc(Cl)cc2Cl)o1	M4 antag 50, M5 antag 43
Cc1sc(NC(=O)c2ccco2)nc1-c1ccc2c(c1)CC(C)N2C(=O)C1CC1 (configuration not stated)	M4 antag 32.2
COc1ccc(C(=O)C2CCCN(C(=O)c3cccc(Cn4cccn4)c3)C2)cc1F (configuration not stated)	none
CC(C)COc1ccc(C(=O)Nc2sc3c(c2C(=O)O)CC(C)(C)OC3)cc1	M5 antag 34.1
CN(C)CCCn1c(=O)n(CCc2ccccc2)c(=O)c2c3c(sc21)CCCCC3	none
CCCN(CC(=O)Nc1ccccc1C)C(=O)c1cnc(C)cn1	none
CC(C)CNC(=O)NC1(C(F)(F)F)Oc2ccccc2O1	none
COc1ccc(C(CNC(=O)c2cc3ccccc3cc2OC)N2CCCC2)cc1 (configuration not stated)	M5 PAM 20.1
Cc1nn(-c2ccccc2)c(C)c1C(=O)OCc1ccc(C#N)cc1	none
c1ccc(CCNc2ccc3ncc(-c4cccc5ccccc45)n3n2)nc1	none

Assay outcomes: PubChem BioAssay, The Scripps Research Institute Molecular Screening Center
